The values that follow come from ChEMBL document CHEMBL1126273, “Design and synthesis of some substrate analogue inhibitors of phospholipase A2 and investigations by NMR and molecular modeling into the binding interactions in the enzyme-inhibitor complex” (J Med Chem, 1992).

The target in test [1] is T1, Phospholipase A2, major isoenzyme (Sus scrofa, UniProt P00592). Kind of test: In vitro inhibition of porcine pancreatic phospholipase A2 evaluated by Deoxycholate-phospholipid mixed micelle assay. The method in brief:
(§1)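 Porcine pancreatic PLA2 at 0.074 μg/mL, with 2 mM CaCl2, 2.4 mM sodium deoxycholate and 100 μM 1-stearoyl-2-arachidonoyl-L-phosphatidylcholine traced with 22 000 dpm 1-stearoyl-2-[14C]arachidonoyl-PC, in 50 mM Tris-HCl pH 8.2. Inhibitor was added in methanol at 1% of assay volume. After 8 min at 37 °C, released [14C]arachidonic acid was extracted and counted by scintillation, under hopping-kinetics conditions.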

Test [2] concerns the target T1, Phospholipase A2, major isoenzyme. Description: In vitro inhibition of porcine pancreatic phospholipase A2 evaluated by monomeric substrate assay. The method, boiled down: (§2)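 The monomeric thioester substrate was used at 5.44 mM, below its CMC of 14 mM. The assay also held 0.2 mM DTNB, 0.25 mM CaCl2 and 0.5 μg/mL porcine pancreatic PLA2 in 10 mM sodium phosphate pH 7.5. Inhibitor or methanol made up 2.5% of the volume. Rates were followed over 16 h at about 22 °C. Inhibition was calculated against solvent controls after subtracting nonenzymic hydrolysis.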

The target in test [3] is Phospholipase A2, major isoenzyme (Sus scrofa) (UniProt P00592). Kind of test: In vitro inhibition of porcine pancreatic phospholipase A2 by Deoxycholate-phospholipid mixed micelle assay at 30 uM.
The target in test [4] is T1, Phospholipase A2, major isoenzyme. Kind of test: In vitro inhibition of porcine pancreatic phospholipase A2 evaluated by Deoxycholate-phospholipid mixed micelle assay; not active at the highest concentration tested. The method, boiled down:
as §1

Test [5] has the same target. Description: In vitro inhibition of porcine pancreatic phospholipase A2 evaluated by monomeric substrate assay; not active at the highest concentration tested. The method, boiled down: as §2

pIC50: −log10 of the molar value.

T1 sequence (P00592 whole entry): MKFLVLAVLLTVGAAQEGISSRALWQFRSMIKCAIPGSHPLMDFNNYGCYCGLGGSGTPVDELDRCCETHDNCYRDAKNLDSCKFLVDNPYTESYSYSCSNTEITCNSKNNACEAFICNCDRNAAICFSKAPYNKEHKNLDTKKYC
Phospholipase A2, major isoenzyme (Sus scrofa), sequence (P00592 23-146 limits assumed): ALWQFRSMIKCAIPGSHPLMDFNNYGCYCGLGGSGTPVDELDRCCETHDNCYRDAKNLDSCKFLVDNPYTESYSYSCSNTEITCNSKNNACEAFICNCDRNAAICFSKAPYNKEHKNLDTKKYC

As for `CCCCCCCCCCCCCCCCCCOC[C@H](COP(=O)([O-])OCC[N+](C)(C)C)NC(=O)CCCCCCCCCCCCCCC`, in test [1], the pIC50 – broadly, the negative decadic logarithm of the IC50, by convention in mol/L – was 4.82.

`CCCCCCCCCCCCCCCC(=O)N[C@@H](COP(=O)(O)O)Cc1ccccc1`: the pIC50 in test [2] was 5.30. In addition, the inhibition (as a rule, the percentage by which the read-out fell short of the control) in test [3] came out at 42%.

Take `CCCCCCCCCCCCCCCC(=O)N[C@@H](COP(=O)([O-])OCC[N+](C)(C)C)CC(C)C`: the pIC50 in test [1] was 4.52; in test [2], 6.64.

Take `C[N+](C)(C)CCOP(=O)([O-])OCCNC(=O)Cc1ccc2ccccc2c1`: in test [4], the IC50 result is “Not Active”. In test [2], this compound showed a pIC50 of less than 3.00.

In the case of `CCCCCCCCCCCC(=O)NCCOP(=O)([O-])OCC[N+](C)(C)C`, the IC50 entry in test [5] and in test [4] was “Not Active” in each case.

For the compound `CC(C)C[C@H](COP(=O)([O-])OCC[N+](C)(C)C)NC(=O)Cc1ccc2ccccc2c1`, in test [4], the IC50 entry is on record as “Not Active”. This compound also showed a pIC50 in test [2] of 3.80.

On to `CCCCCC/C=C/CC(=O)N[C@H](COP(=O)([O-])OCC[N+](C)(C)C)CC(C)C`, for which, in test [5], the IC50 entry was “Not Active”.

For the compound `CCCCCC/C=C/CC(=O)N[C@@H](COP(=O)([O-])OCC[N+](C)(C)C)CC(C)C`, the pIC50 in test [2] was 5.22.

On to `CCCCCCCCCCCCCCCC(=O)OCC(COP(=O)(O)OCCO)NC(=O)CCCCCCCCCCCCC` (stereo unspecified), for which the pIC50 in test [1] is 5.46; in test [2], 7.52.

As for `CCCCCCCCCCCCCCCC(=O)N[C@H](C)COP(=O)([O-])OCC[N+](C)(C)C`, the values for the pIC50 in test [1] and in test [2] were 3.72 and 5.85, respectively.

Take `CCCCCCCCCCCCCCCC(=O)N[C@H](COP(=O)([O-])OCC[N+](C)(C)C)CC(C)C`: the IC50 entry in test [4] was “Not Active”. The pIC50 in test [2] is 5.35.

As to `CCCCCCCCCCCCCCCC(=O)NCCOP(=O)([O-])OCC[N+](C)(C)C`, the pIC50 in test [1] was 3.52; in test [2], 5.40.

As to `C[N+](C)(C)CCOP(=O)([O-])OCCNC(=O)c1ccc2ccccc2c1`, in test [4], the IC50 entry is on record as “Not Active”.

Regarding `CCCCCCCCCCCCCCCC(=O)N[C@@H](COP(=O)(O)OCCO)CC(C)C`, the pIC50 in test [1] was 5.59; in test [2], 7.52.

With `CCCCCCCCCCCCCCCC(=O)N[C@@H](COP(=O)(O)O)CC(C)C`, the pIC50 in test [2] is 5.00. For the same compound, in test [3], the inhibition turned out to be 22%.
